Data taken from ChEMBL document CHEMBL1127345, “Synthesis, binding properties, and 18F labeling of fluorocarazolol, a high-affinity beta-adrenergic receptor antagonist” (J Med Chem, 1994).

Assays:
Mus musculus [1] = assay: The in vivo tissue distribution of mouse bone with Propranolol administration after 180 min, value was fractional dose per fractional body weight of the organ; format: ADME, organism-based, Bone element; settings: 3 h
Procedure, shortened: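 Male CF-1 mice (25–30 g), given 2 mg sodium pentobarbital ip 30 min before tracer. Blocked groups received propranolol iv by tail vein, 0.1 mL of 1 mg/mL. About 30 min later, 0.1 mL of [18F]tracer (1–2 mCi/mL) was injected by tail vein. Mice were killed by cervical dislocation at set times, and organs were weighed and counted. Uptake is %ID/g × body weight/100, average ± SD; n=5 for heart, brain, blood, lung, kidney, liver and bone.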

Mus musculus [2] = assay: The in vivo tissue distribution of mouse liver without Propranolol preadministration in 20 min, value was fractional dose per fractional body weight of the organ
Mus musculus [3] = assay: The in vivo tissue distribution of mouse heart with Propranolol administration after 40 min, value was fractional dose per fractional body weight of the organ; format: ADME, organism-based
Procedure, shortened: (§1)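 Male CF-1 mice (25–30 g), anesthetised with 2 mg sodium pentobarbital ip 30 min before tracer. Where blocked, propranolol iv via tail vein (0.1 mL of […]; […]) about 30 min before tracer. Tracer given by tail vein, 0.1 mL at 1–2 mCi/mL. Mice killed by cervical dislocation at set times, organs weighed and counted. %ID/g × body weight/100 gives unitless uptake. Heart, brain, blood, lung, kidney, liver and bone n=5; average ± SD.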

Mus musculus [4] = assay: The in vivo tissue distribution of mouse lung without Propranolol preadministration in 20 min, value was fractional dose per fractional body weight of the organ
Mus musculus [5] = assay: The in vivo tissue distribution of mouse blood with Propranolol administration after 20 min, value was fractional dose per fractional body weight of the organ; format: ADME, organism-based; procedure, shortened: as §1

SMILES	Dose/organ (Mus musculus [1])	Dose/organ (Mus musculus [2])	Dose/organ (Mus musculus [3])	Dose/organ (Mus musculus [4])	Dose/organ (Mus musculus [5])
CC(C[18F])NC[C@H](O)COc1cccc2[nH]c3ccccc3c12 (stereo not given in full)	2.72	2.54	0.51	7.46	0.43
CC(C[18F])NC[C@@H](O)COc1cccc2[nH]c3ccccc3c12 (stereo not given in full)	2.98	4	0.73	5.1	0.57
